Data from ChEMBL document CHEMBL3813699, “Structure-Activity Relationships of a Diverse Class of Halogenated Phenazines That Targets Persistent, Antibiotic-Tolerant Bacterial Biofilms and Mycobacterium tuberculosis” (J Med Chem, 2016).
Converted amounts (≈) assume the structure as drawn. The source made the active and inactive calls. The calls are words filed in the database; no cut-off is given here.

Assays:
Staphylococcus aureus [1] = experiment: Antibacterial activity against methicillin-resistant Staphylococcus aureus BAA-1707 incubated for 16 to 18 hrs by broth microdilution method; assay type: functional
[2] = Induction of hemolysis in human RBC at 200 uM incubated for 1 hr; assay type: cell-based, Erythrocyte; conditions: red blood cells, read-out: Activity
How it was run: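 Human RBCs (EDTA), washed three times in Tris-buffered saline pH 7.2; 2% hRBC with compound at final 200 µM, 1 h 37 °C; supernatant OD405; % hemolysis relative to DMSO (0%) and Triton X (100%).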

[3] = system: Staphylococcus epidermidis; experiment: Antibiofilm activity against methicillin-resistant Staphylococcus epidermidis ATCC 35984 assessed as reduction in persister cells level within biofilms MBEC incubated for 24 hrs by CBD assay; assay type: functional; parameters: scale not given: the % may be the effect or the level left
How it was run: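 After CBD challenge and recovery, pegs sonicated 30 min in PBS and plated to count viable biofilm cells (CFU/mL) at and below MBEC.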

Enterococcus faecium [4] = experiment: Antibiofilm activity against […]-resistant Enterococcus faecium ATCC 700221 assessed as biofilm eradication incubated for 24 hrs by CBD assay; assay type: functional; conditions: for MBC: Enterococcus faecium, ATCC 700221, 24 h
How it was run: (§1)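 Calgary Biofilm Device: pegs inoculated with mid-log culture diluted 1,000-fold in TSB + 0.5% glucose, 24 h 37 °C; washed pegs challenged with 2-fold dilutions 24 h 37 °C; pegs moved to fresh TSBG 24 h; MBEC = lowest concentration leaving no turbidity; 2–6 independent experiments.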

[5] = system: Staphylococcus epidermidis; experiment: Antibacterial activity against methicillin-resistant Staphylococcus epidermidis ATCC 35984 incubated for 16 to 18 hrs by broth microdilution method; assay type: functional
[6] = system: Staphylococcus epidermidis; experiment: Antibacterial activity against Staphylococcus epidermidis ATCC 12228 incubated for 16 to 18 hrs by broth microdilution method; assay type: functional
[7] = system: Mycobacterium tuberculosis; experiment: Antibacterial activity against Mycobacterium tuberculosis H37Ra ATCC 25177 after 7 days by two-fold serial dilution method; assay type: functional; conditions: H37Ra ATCC 25177, 168 h
Staphylococcus aureus [8] = experiment: Antibiofilm activity against methicillin-resistant Staphylococcus aureus BAA-1707 assessed as biofilm eradication incubated for 24 hrs by CBD assay; assay type: functional; conditions: for MBC: Staphylococcus aureus, BAA-1707, 24 h; how it was run: as §1
HeLa = experiment: Cytotoxicity against human HeLa cells after 24 hrs by LDH release assay; assay type: cell-based
How it was run: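 HeLa in DMEM + 10% FBS, 37 °C 5% CO2, at 70–80% confluence treated with 25, 50, 100 µM for 24 h; DMSO vehicle; Triton X-100 2% v/v max-LDH control, medium-only negative; supernatant with LDH reaction mix 30 min room temperature, stopped, absorbance 490 nm.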

Enterococcus faecium [9] = experiment: Antibacterial activity against vancomycin-resistant Enterococcus faecium ATCC 700221 incubated for 16 to 18 hrs by broth microdilution method; assay type: functional
Staphylococcus aureus [10] = experiment: Antibacterial activity against methicillin-resistant Staphylococcus aureus BAA-44 incubated for 16 to 18 hrs by broth microdilution method; assay type: functional
Staphylococcus aureus [11] = experiment: Antibacterial activity against methicillin-resistant Staphylococcus aureus clinical isolate 2 incubated for 16 hrs by broth microdilution method in presence of Cu2+; assay type: functional; conditions: isolate 2, 16 h
Staphylococcus aureus [12] = experiment: Antibiofilm activity against methicillin-resistant Staphylococcus aureus isolate 2 assessed as biofilm eradication incubated for 24 hrs by CBD assay; assay type: functional; conditions: for MBC: Staphylococcus aureus, isolate 2, 24 h; how it was run: as §1
[13] = system: Staphylococcus epidermidis; experiment: Antibacterial activity against methicillin-resistant Staphylococcus epidermidis ATCC 35984 assessed as biofilm eradication incubated for 24 hrs by CBD assay; assay type: functional; conditions: for MBC: Staphylococcus epidermidis, ATCC 35984, 24 h; how it was run: as §1
Staphylococcus aureus [14] = experiment: Antibacterial activity against methicillin-resistant Staphylococcus aureus clinical isolate 2 incubated for 16 hrs by broth microdilution method in presence of tiron; assay type: functional; conditions: isolate 2, 16 h
Staphylococcus aureus [15] = experiment: Antibacterial activity against methicillin-resistant Staphylococcus aureus clinical isolate 2 incubated for 16 to 18 hrs by broth microdilution method; assay type: functional
Staphylococcus aureus [16] = experiment: Antibacterial activity against methicillin-resistant Staphylococcus aureus clinical isolate 2 incubated for 16 hrs by broth microdilution method; assay type: functional; conditions: isolate 2, 16 h
Staphylococcus aureus [17] = experiment: Antibacterial activity against methicillin-resistant Staphylococcus aureus clinical isolate 2 incubated for 16 hrs by broth microdilution method in presence of Fe2+; assay type: functional; conditions: isolate 2, 16 h
[18] = system: Staphylococcus epidermidis; experiment: Antibacterial activity against Staphylococcus epidermidis ATCC 12228 incubated for 16 to 20 hrs by broth microdilution method; assay type: functional
[19] = Metal chelating activity assessed as insoluble Cu2+-compound complex formation by UV-vis spectroscopic analysis; assay type: physicochemical
How it was run: (§2)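 UV-vis monitoring after adding 0.5 equivalents CuSO4 or ammonium iron(II) sulfate to stirred 10 mM ligand in DMSO; Cu stoichiometry from free ligand remaining after 2 h room-temperature stirring with varying CuSO4 in methanol, filtered, redissolved in DMSO, A440 against calibration curve.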

[20] = Metal chelating activity assessed as soluble Fe2+-compound complex formation by UV-vis spectroscopic analysis; assay type: physicochemical; how it was run: as §2
Staphylococcus aureus [21] = experiment: Antibacterial activity against methicillin-resistant Staphylococcus aureus clinical isolate 2 incubated for 16 hrs by broth microdilution method in presence of ascorbic acid; assay type: functional, organism-based
Staphylococcus aureus [22] = experiment: Antibacterial activity against methicillin-resistant Staphylococcus aureus clinical isolate 2 incubated for 16 hrs by broth microdilution method in presence of MnTBAP; assay type: functional, organism-based
Staphylococcus aureus [23] = experiment: Antibacterial activity against methicillin-resistant Staphylococcus aureus clinical isolate 2 incubated for 16 hrs by broth microdilution method in presence of thiourea; assay type: functional, organism-based
Staphylococcus aureus [24] = experiment: Antibiofilm activity against methicillin-resistant Staphylococcus aureus BAA-44 assessed as biofilm eradication incubated for 24 hrs by CBD assay; assay type: functional; conditions: for MBC: Staphylococcus aureus, BAA-44, 24 h; how it was run: as §1
Staphylococcus aureus [25] = experiment: Antibacterial activity against Staphylococcus aureus ATCC 25923 incubated for 16 to 20 hrs by broth microdilution method; assay type: functional
[26] = Aqueous solubility of compound in media after 16 hrs; assay type: physicochemical
Staphylococcus aureus [27] = experiment: Ratio of MBEC to MBC for methicillin-resistant Staphylococcus aureus clinical isolate 2 biofilm eradication; assay type: functional
How it was run: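 From the same CBD challenge plate, MBC taken by subculturing 20 µL into 180 µL TSBG overnight at 37 °C (no turbidity); MBEC from recovered pegs in fresh TSBG 24 h; ratio MBEC:MBC against MRSA-2.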

Staphylococcus aureus [28] = experiment: Ratio of MIC for methicillin-resistant Staphylococcus aureus clinical isolate 2 in absence and presence of tiron; assay type: functional; parameters: scale not given here
Staphylococcus aureus [29] = experiment: Ratio of MIC for methicillin-resistant Staphylococcus aureus clinical isolate 2 in absence and presence of Cu2+; assay type: functional

Structure (SMILES) | MIC (Staphylococcus aureus [1]) | hemolysis at 1 h, 200 µM [2] | MBEC (Enterococcus faecium [4]) | MBC (Enterococcus faecium [4]) | MIC [5] | MIC [7] | MBEC (Staphylococcus aureus [8]) | MBC (Staphylococcus aureus [8]) | IC50 (HeLa) | MIC (Enterococcus faecium [9]) | MIC (Staphylococcus aureus [10]) | MIC (Staphylococcus aureus [11]) | MBEC (Staphylococcus aureus [12]) | MBC (Staphylococcus aureus [12]) | MBEC [13] | MBC [13] | MIC (Staphylococcus aureus [14]) | MIC (Staphylococcus aureus [15]) | MIC (Staphylococcus aureus [16]) | MIC (Staphylococcus aureus [17]) | other results
Oc1c(Br)cc(Br)c2nc3cc(Cl)c(Cl)cc3nc12 | 25 µM (≈ 10.6 µg/mL) | ≤ 1% | 0.39 µM | 0.39 µM (≈ 0.165 µg/mL) | 0.3 µM (≈ 0.127 µg/mL) | 6.25 µM (≈ 2.64 µg/mL) | 12.5 µM | 6.25 µM (≈ 2.64 µg/mL) | > 100 µM | 0.39 µM (≈ 0.165 µg/mL) | 50 µM (≈ 21.1 µg/mL) | – | – | – | – | – | – | – | – | – | Activity [3]: >99.99%; MIC [6]: 0.08 µM (≈ 0.0338 µg/mL)
Oc1ccc(Br)c2nc3cc(Br)c(Br)cc3nc12 | 0.56 µM (≈ 0.242 µg/mL) | ≤ 1% | >200 µM | > 200 µM | 3.13 µM (≈ 1.35 µg/mL) | – | – | – | – | 6.25 µM (≈ 2.71 µg/mL) | 1.56 µM (≈ 0.675 µg/mL) | > 100 µM | >200 µM | > 200 µM | >200 µM | > 200 µM | 0.1 µM | 1.56 µM (≈ 0.675 µg/mL) | 12.5 µM (≈ 5.41 µg/mL) | 25 µM | –
Oc1c(Br)cc(Br)c2nc3ccccc3nc12 | – | ≤ 1% | – | – | – | 25 µM (≈ 8.85 µg/mL) | 375 µM | 62.5 µM (≈ 22.1 µg/mL) | > 100 µM | 6.25 µM (≈ 2.21 µg/mL) | – | 75 µM | 93.8 µM | 15.6 µM (≈ 5.52 µg/mL) | 250 µM | 23.5 µM (≈ 8.32 µg/mL) | – | – | – | 3.13 µM | MIC [18]: 0.27 µg/mL (≈ 0.763 µM); Activity [19]: Active; Activity [20]: Active; Activity (Staphylococcus aureus [21]): Active; Activity (Staphylococcus aureus [22]): Active; Activity (Staphylococcus aureus [23]): Active; MBEC (Staphylococcus aureus [24]): 188 µM; MBC (Staphylococcus aureus [24]): 62.5 µM (≈ 22.1 µg/mL); MIC (Staphylococcus aureus [25]): 0.78 µM (≈ 0.276 µg/mL)
Oc1c(Br)cc(I)c2nc3ccccc3nc12 | – | 2.9% | 5.9 µM | 3 µM (≈ 1.2 µg/mL) | – | – | 93.8 µM | 23.5 µM (≈ 9.42 µg/mL) | > 100 µM | 6.25 µM (≈ 2.51 µg/mL) | – | 50 µM | 62.5 µM | 31.3 µM (≈ 12.6 µg/mL) | 188 µM | 11.7 µM (≈ 4.69 µg/mL) | – | – | – | 6.25 µM | MBEC (Staphylococcus aureus [24]): 93.8 µM; MBC (Staphylococcus aureus [24]): 46.9 µM (≈ 18.8 µg/mL)
Oc1ccc(I)c2nc3cc(Cl)c(Cl)cc3nc12 | 0.15 µM (≈ 0.0586 µg/mL) | 1.4% | – | 3.13 µM (≈ 1.22 µg/mL) | 0.78 µM (≈ 0.305 µg/mL) | 3.13 µM (≈ 1.22 µg/mL) | >200 µM | 75 µM (≈ 29.3 µg/mL) | > 100 µM | 3.13 µM (≈ 1.22 µg/mL) | – | – | 37.5 µM | 25 µM (≈ 9.77 µg/mL) | 75 µM | 9.38 µM (≈ 3.67 µg/mL) | 0.2 µM | 0.39 µM (≈ 0.152 µg/mL) | – | 3.13 µM | solubility at 16 h [26]: 200 µM (≈ 78.2 µg/mL); MBEC (Staphylococcus aureus [24]): >200 µM; MBC (Staphylococcus aureus [24]): 75 µM (≈ 29.3 µg/mL)
Oc1c(Cl)cc(Br)c2nc3cc(Br)c(Br)cc3nc12 | – | 2.1% | – | – | 0.3 µM (≈ 0.14 µg/mL) | – | – | – | > 100 µM | 0.39 µM (≈ 0.182 µg/mL) | 25 µM (≈ 11.7 µg/mL) | > 100 µM | 25 µM | 25 µM (≈ 11.7 µg/mL) | 3.13 µM | 1.56 µM (≈ 0.729 µg/mL) | 0.2 µM | 12.5 µM (≈ 5.84 µg/mL) | 3.13 µM (≈ 1.46 µg/mL) | – | MIC [6]: 0.08 µM (≈ 0.0374 µg/mL)
C[C@H]1c2cccc(O)c2C(=O)C2=C(O)[C@]3(O)C(=O)C(C(N)=O)=C(O)[C@@H](N(C)C)[C@@H]3[C@@H](O)[C@@H]21.O [DOXYCYCLINE] | – | – | – | – | – | – | – | – | – | – | – | – | 46.9 µM | 2 µM | – | – | – | – | – | – | Ratio (Staphylococcus aureus [27]): >23
Oc1cccc2cccnc12 [OXYQUINOLINE] | – | – | – | – | – | – | – | – | – | – | – | 3.13 µM | – | – | – | – | > 100 µM | – | 6.25 µM (≈ 0.907 µg/mL) | 6.25 µM | Ratio (Staphylococcus aureus [28]): 16; Ratio (Staphylococcus aureus [29]): <2
